Measured values from ChEMBL document CHEMBL4190386, “Discovery of 6-(pyrimidin-5-ylmethyl)quinoline-8-carboxamide negative allosteric modulators of metabotropic glutamate receptor subtype 5” (Bioorg Med Chem Lett, 2018).
Calls of active or inactive are those of the source. The calls are words filed in the database; no cut-off is given here.

Key:
[1] = in vitro; settings: rat, plasma
[2] = in vitro; settings: human, plasma
[3] = molecular target: Metabotropic glutamate receptor 5 (Rattus norvegicus, UniProt P31424); assay: Negative allosteric modulator activity at rat mGlu5 receptor expressed in HEK293A cells assessed as inhibition of EC80 glutamate-induced Ca2+ mobilization by Fluo-4 AM dye based fluorescence assay; type: functional, cell-based
[4] = Drug metabolism in rat whole blood treated with N-(4-methylthiazol-2-yl)-6-nicotinoylquinoline-8-carboxamide assessed as compound formation at 37 degC incubated for 1 hr; type: ADME, tissue-based
[5] = molecular target: Metabotropic glutamate receptor 5 (Rattus norvegicus) (UniProt P31424); assay: Negative allosteric modulator activity at rat mGlu5 receptor expressed in HEK293A cells assessed as EC80 glutamate-induced maximum Ca2+ mobilization response at 30 uM relative to 100 uM glutamate by Fluo-4 AM dye based fluorescence assay; type: functional, cell-based
[6] = molecular target: Metabotropic glutamate receptor 8 (Rattus norvegicus) (UniProt P70579); assay: Negative allosteric modulation of rat mGlu8 receptor expressed in HEK cells harboring GIRK assessed as reduction in glutamate-induced thallium flux at 10 uM preincubated for 5 mins followed by glutamate addition measured after 2 mins by BTC-AM-dye based fluorescence assay; type: functional, cell-based
[7] = molecular target: Metabotropic glutamate receptor 6 (Rattus norvegicus) (UniProt P35349); assay: Negative allosteric modulation of rat mGlu6 receptor expressed in HEK cells harboring GIRK assessed as reduction in glutamate-induced thallium flux at 10 uM preincubated for 5 mins followed by glutamate addition measured after 2 mins by BTC-AM-dye based fluorescence assay; type: functional, cell-based
[8] = molecular target: Metabotropic glutamate receptor 1 (Rattus norvegicus) (UniProt P23385); assay: Negative allosteric modulation of rat mGlu1 receptor expressed in HEK293 cells assessed as reduction in glutamate-induced calcium mobilization at 10 uM preincubated for 2.3 mins followed by glutamate addition measured after 2.6 mins by Fluo-4--AM dye based fluorescence assay; type: functional, cell-based
[9] = molecular target: Metabotropic glutamate receptor 7 (Rattus norvegicus) (UniProt P35400); assay: Negative allosteric modulation of rat mGlu7 receptor expressed in HEK cells harboring GIRK assessed as reduction in L-AP4-induced thallium flux at 10 uM preincubated for 5 mins followed by glutamate addition measured after 2 mins by BTC-AM-dye based fluorescence assay; type: functional, cell-based
[10] = molecular target: Metabotropic glutamate receptor 5 (Homo sapiens) (UniProt P41594); assay: Negative allosteric modulation of human mGlu5 receptor expressed in HEK293A cells assessed as reduction in glutamate-induced calcium mobilization at 10 uM by Fluo-4--AM dye based fluorescence assay; type: functional, cell-based
[11] = molecular target: Metabotropic glutamate receptor 4 (Rattus norvegicus) (UniProt P31423); assay: Negative allosteric modulation of rat mGlu4 receptor expressed in HEK cells harboring GIRK assessed as reduction in glutamate-induced thallium flux at 10 uM preincubated for 5 mins followed by glutamate addition measured after 2 mins by BTC-AM-dye based fluorescence assay; type: functional, cell-based
[12] = molecular target: Metabotropic glutamate receptor 3 (Rattus norvegicus) (UniProt P31422); assay: Negative allosteric modulation of rat mGlu3 receptor expressed in HEK cells harboring GIRK assessed as reduction in glutamate-induced thallium flux at 10 uM preincubated for 5 mins followed by glutamate addition measured after 2 mins by BTC-AM-dye based fluorescence assay; type: functional, cell-based
[13] = molecular target: Metabotropic glutamate receptor 2 (Rattus norvegicus) (UniProt P31421); assay: Negative allosteric modulation of rat mGlu2 receptor expressed in HEK cells harboring GIRK assessed as reduction in glutamate-induced thallium flux at 10 uM preincubated for 5 mins followed by glutamate addition measured after 2 mins by BTC-AM-dye based fluorescence assay; type: functional, cell-based
[14] = Metabolic stability in human hepatic S9 fraction assessed as NADPH dependent metabolism incubated for 60 mins by LC/MS analysis; type: ADME, subcellular, Liver; settings: read-out: Drug metabolism
[15] = Metabolic stability in rat hepatic S9 fraction assessed as NADPH dependent metabolism incubated for 60 mins by LC/MS analysis; type: ADME, subcellular, Liver; settings: read-out: Drug metabolism
[16] = tested on: Rattus norvegicus; assay: Volume of distribution at steady state in rat assessed as 6-(hydroxy(pyridin-3-yl)methyl)-N-(4-methylthiazol-2-yl)quinoline-8-carboxamide formation at 1 mg/kg, iv; type: ADME, organism-based; settings: in vivo
Method in brief: (§1)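 Rat intravenous PK: n = 2 male Sprague-Dawley rats, 1.0 mg/kg IV in 10% ethanol/90% PEG 400. Parent and the alcohol metabolite were measured in plasma. MRT = mean residence time.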

[17] = Mean residence time in rat at 1 mg/kg, iv; type: ADME, organism-based; settings: in vivo
Method in brief: as §1

[18] = Drug metabolism in rat whole blood assessed as 6-(hydroxy(pyridin-3-yl)methyl)-N-(4-methylthiazol-2-yl)quinoline-8-carboxamide formation at 37 degC incubated for 1 hr; type: ADME, tissue-based
[19] = Half life in rat at 1 mg/kg, iv; type: ADME, organism-based; settings: in vivo
Method in brief: as §1

[20] = tested on: Rattus norvegicus; assay: Mean residence time in rat assessed as 6-(hydroxy(pyridin-3-yl)methyl)-N-(4-methylthiazol-2-yl)quinoline-8-carboxamide formation at 1 mg/kg, iv; type: ADME, organism-based; settings: in vivo
Method in brief: as §1

[21] = Volume of distribution at steady state in rat at 1 mg/kg, iv; type: ADME, organism-based; settings: in vivo, read-out: Vdss
Method in brief: as §1

[22] = tested on: Rattus norvegicus; assay: Half life in rat assessed as 6-(hydroxy(pyridin-3-yl)methyl)-N-(4-methylthiazol-2-yl)quinoline-8-carboxamide formation at 1 mg/kg, iv; type: ADME, organism-based; settings: in vivo
Method in brief: as §1

Metabotropic glutamate receptor 5, sequence (P31424 whole entry): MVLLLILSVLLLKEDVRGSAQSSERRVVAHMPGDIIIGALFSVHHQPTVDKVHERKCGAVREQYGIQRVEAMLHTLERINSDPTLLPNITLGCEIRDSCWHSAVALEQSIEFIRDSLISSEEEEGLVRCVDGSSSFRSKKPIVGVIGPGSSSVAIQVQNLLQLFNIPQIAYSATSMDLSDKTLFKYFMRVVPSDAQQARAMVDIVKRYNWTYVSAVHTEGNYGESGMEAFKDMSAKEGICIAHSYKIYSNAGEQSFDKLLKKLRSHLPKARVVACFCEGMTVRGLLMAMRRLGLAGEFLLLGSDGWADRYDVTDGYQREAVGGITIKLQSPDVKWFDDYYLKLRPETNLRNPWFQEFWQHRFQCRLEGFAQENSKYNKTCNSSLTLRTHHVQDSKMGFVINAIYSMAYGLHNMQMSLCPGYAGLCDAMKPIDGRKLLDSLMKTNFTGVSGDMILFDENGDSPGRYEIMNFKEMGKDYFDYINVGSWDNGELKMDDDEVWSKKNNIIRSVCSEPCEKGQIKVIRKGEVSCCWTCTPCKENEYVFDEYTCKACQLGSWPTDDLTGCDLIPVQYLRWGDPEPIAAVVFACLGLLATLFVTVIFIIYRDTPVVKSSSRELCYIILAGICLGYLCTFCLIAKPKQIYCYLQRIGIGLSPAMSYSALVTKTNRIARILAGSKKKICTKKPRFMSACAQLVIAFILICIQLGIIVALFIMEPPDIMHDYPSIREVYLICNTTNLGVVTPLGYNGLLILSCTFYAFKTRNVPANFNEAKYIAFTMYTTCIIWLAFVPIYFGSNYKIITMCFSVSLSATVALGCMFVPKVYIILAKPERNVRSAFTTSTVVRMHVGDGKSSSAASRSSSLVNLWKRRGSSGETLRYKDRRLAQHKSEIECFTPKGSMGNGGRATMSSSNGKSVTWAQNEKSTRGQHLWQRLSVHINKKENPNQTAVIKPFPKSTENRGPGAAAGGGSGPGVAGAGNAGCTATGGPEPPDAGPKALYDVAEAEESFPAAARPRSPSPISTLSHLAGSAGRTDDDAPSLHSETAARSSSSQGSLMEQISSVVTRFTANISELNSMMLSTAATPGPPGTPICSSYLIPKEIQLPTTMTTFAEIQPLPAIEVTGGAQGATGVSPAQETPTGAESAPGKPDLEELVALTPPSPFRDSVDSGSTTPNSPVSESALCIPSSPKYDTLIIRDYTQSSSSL
Metabotropic glutamate receptor 5 (Rattus norvegicus), sequence (P31424 21-1203 limits assumed): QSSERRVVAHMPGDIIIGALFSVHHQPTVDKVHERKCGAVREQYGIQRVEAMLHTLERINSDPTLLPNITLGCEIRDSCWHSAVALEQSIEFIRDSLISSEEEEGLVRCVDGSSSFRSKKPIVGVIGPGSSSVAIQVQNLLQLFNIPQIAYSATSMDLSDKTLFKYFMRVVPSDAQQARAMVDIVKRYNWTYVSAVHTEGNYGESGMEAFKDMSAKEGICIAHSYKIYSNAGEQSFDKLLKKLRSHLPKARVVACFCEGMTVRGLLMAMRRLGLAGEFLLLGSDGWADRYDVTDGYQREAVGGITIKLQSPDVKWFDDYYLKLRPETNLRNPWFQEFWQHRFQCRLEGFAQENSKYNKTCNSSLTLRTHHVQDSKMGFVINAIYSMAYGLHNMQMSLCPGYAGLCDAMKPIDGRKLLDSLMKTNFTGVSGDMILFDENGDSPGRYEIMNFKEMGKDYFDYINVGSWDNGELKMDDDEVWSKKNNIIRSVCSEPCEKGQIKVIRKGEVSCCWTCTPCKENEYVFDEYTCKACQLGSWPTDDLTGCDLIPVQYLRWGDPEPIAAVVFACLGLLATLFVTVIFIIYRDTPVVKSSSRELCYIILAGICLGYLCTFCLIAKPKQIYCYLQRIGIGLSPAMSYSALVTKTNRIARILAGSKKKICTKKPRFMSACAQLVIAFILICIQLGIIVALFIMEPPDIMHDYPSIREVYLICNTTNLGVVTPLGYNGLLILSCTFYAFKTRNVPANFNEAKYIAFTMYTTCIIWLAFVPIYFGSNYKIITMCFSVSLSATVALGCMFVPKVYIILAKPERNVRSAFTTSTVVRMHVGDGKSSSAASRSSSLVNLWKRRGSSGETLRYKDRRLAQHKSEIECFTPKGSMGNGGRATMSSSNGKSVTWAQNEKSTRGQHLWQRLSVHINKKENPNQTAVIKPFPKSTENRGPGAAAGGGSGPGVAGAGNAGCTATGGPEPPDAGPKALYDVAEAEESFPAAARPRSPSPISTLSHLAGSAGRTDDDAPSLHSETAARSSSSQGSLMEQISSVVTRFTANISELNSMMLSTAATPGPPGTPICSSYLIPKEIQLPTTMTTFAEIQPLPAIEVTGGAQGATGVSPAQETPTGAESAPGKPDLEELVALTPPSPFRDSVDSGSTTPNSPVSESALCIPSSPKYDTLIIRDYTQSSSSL
Metabotropic glutamate receptor 3 (Rattus norvegicus), sequence (P31422 23-879 limits assumed): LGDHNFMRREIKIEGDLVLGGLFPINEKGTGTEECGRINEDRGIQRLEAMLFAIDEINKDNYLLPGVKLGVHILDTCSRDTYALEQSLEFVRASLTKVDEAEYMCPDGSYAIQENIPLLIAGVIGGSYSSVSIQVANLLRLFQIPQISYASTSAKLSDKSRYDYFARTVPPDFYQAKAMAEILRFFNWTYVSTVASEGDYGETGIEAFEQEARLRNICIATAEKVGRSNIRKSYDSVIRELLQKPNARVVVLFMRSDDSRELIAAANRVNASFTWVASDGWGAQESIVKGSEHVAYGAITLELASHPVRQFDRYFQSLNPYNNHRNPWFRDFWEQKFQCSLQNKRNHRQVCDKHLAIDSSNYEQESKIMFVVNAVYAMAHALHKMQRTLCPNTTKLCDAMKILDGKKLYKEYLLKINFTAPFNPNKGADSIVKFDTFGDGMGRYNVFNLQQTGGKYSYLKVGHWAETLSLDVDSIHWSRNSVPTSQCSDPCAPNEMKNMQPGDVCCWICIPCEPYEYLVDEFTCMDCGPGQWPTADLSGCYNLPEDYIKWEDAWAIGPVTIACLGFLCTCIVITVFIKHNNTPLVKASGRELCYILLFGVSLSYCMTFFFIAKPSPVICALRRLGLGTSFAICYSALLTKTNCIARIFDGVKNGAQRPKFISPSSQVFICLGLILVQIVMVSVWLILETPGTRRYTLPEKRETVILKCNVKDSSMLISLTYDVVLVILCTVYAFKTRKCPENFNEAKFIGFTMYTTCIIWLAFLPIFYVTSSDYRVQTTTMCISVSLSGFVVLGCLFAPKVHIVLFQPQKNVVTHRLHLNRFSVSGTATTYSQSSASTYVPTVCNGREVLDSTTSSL
Metabotropic glutamate receptor 6 (Rattus norvegicus), sequence (P35349 whole entry): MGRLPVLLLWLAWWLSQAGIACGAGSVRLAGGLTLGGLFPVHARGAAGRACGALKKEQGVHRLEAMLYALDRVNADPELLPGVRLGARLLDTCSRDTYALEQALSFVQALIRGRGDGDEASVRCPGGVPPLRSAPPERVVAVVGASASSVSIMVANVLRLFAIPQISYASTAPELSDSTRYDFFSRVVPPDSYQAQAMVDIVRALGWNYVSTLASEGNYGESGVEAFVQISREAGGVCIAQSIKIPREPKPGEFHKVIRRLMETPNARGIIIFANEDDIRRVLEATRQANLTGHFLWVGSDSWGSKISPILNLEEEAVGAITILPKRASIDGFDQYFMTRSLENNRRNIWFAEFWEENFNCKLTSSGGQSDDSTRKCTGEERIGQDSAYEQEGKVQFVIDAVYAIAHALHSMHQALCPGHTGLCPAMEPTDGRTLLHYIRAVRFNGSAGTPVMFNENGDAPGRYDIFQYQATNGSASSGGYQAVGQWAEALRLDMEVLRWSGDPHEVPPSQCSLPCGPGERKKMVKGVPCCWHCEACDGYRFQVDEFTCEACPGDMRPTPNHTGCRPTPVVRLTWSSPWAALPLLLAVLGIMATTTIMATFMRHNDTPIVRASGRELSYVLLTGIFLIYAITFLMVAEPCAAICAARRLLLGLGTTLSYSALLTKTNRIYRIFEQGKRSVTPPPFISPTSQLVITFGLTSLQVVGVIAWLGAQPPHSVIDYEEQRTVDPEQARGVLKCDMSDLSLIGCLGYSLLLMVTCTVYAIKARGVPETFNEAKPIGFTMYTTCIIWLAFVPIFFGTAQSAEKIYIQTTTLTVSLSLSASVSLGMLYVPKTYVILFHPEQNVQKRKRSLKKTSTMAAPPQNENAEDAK
Metabotropic glutamate receptor 7 (Rattus norvegicus), sequence (P35400 whole entry): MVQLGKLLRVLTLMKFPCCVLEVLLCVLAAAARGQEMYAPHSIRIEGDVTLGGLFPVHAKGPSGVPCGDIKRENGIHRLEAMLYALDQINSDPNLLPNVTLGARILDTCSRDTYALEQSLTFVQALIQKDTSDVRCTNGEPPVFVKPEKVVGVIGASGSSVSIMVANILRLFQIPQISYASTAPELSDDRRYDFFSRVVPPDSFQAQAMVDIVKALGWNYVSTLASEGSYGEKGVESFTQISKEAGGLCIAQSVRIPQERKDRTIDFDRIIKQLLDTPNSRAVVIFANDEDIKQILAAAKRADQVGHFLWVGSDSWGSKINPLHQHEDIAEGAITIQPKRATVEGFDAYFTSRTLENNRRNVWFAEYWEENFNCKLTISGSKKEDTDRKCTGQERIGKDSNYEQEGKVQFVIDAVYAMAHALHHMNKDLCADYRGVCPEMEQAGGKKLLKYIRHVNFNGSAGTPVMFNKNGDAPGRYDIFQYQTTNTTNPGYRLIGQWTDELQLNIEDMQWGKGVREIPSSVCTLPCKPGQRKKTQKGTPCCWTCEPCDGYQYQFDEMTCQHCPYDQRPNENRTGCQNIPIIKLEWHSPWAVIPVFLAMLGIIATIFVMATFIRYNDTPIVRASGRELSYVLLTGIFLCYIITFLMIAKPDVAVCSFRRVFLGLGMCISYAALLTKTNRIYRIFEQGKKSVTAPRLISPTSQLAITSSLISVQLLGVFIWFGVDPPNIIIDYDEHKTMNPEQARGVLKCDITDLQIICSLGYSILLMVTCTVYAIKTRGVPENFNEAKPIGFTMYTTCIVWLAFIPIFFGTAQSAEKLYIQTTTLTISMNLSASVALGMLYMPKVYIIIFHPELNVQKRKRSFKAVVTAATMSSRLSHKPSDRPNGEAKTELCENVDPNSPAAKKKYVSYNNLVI

Compound	IC50 [3] [nM]	%max [5] [%]	also measured
O=C(Nc1ccc(F)cn1)c1cc(Oc2cncc(F)c2)cn2ncnc12			fraction unbound at 4 h, 5 µM [1]: 0.066; fraction unbound at 4 h, 5 µM [2]: 0.071
Cc1csc(NC(=O)c2cc(C(O)c3cncnc3)cc3cccnc23)n1 (centres undefined)	> 10000		Drug uptake [4]: Active
Cc1csc(NC(=O)c2cc(C(C)c3cncnc3)cc3cccnc23)n1 (centres undefined)	589	1.4	
O=C(c1cncnc1)c1cc(C(=O)Nc2ccc(F)cn2)c2ncccc2c1	842	2.7	
O=C(Nc1ccc(F)cn1)c1cc(Oc2cncc(F)c2)cc2cccnc12	8		
Cc1csc(NC(=O)c2cc(C(F)(F)c3cncnc3)cc3cccnc23)n1			inhibition [6]: inactive; inhibition [7]: inactive; inhibition [8]: inactive; inhibition [9]: inactive; inhibition [10]: Active; inhibition [11]: inactive; inhibition [12]: inactive; inhibition [13]: inactive
O=C(c1cncnc1)c1cc(C(=O)Nc2cccc(F)n2)c2ncccc2c1	> 10000	12.5	
O=C(Nc1ccc(F)cn1)c1cc(C(F)c2cncnc2)cc2cccnc12 (centres undefined)	217	1.5	
Cc1cccc(NC(=O)c2cc(C(=O)c3cncnc3)cc3cccnc23)n1	417	1.5	
Cc1csc(NC(=O)c2cc(C(F)c3cncnc3)cc3cccnc23)n1 (centres undefined)	378	1.7	metabolised at 1 h [14]: 27%; metabolised at 1 h [15]: 55%
COC(c1cncnc1)c1cc(C(=O)Nc2nc(C)cs2)c2ncccc2c1 (centres undefined)	1750	1.8	
Cc1csc(NC(=O)c2cc(C(=O)c3cncnc3)cc3cccnc23)n1	172	1.3	Vdss [16]: 10 L/kg; MRT [17]: 19 min; Drug metabolism [18]: Metabolite_Detected; half-life [19]: 30 min; MRT [20]: 107 min; Vd [21]: 50 L/kg; t1/2 [22]: 171 min
COC(c1cncnc1)c1cc(C(=O)Nc2ccc(F)cn2)c2ncccc2c1 (centres undefined)	3480	2.9	

More lines, main results first:

IC50 [3] [nM]	%max [5] [%]	Compound	also measured
392	4.5	O=C(Nc1ccc(F)cn1)c1cc(C(F)(F)c2cncnc2)cc2cccnc12	
1100	2.7	Cc1cccc(NC(=O)c2cc(C(F)(F)c3cncnc3)cc3cccnc23)n1	
1610	7.1	COc1cccc(NC(=O)c2cc(C(F)(F)c3cncnc3)cc3cccnc23)n1	
> 30000		COc1ccnc(NC(=O)c2cc(C(F)(F)c3cncnc3)cc3cccnc23)c1	
> 30000		N#Cc1ccc(NC(=O)c2cc(C(F)(F)c3cncnc3)cc3cccnc23)nc1	
558	3	O=C(Nc1nc(C2CC2)cs1)c1cc(C(F)(F)c2cncnc2)cc2cccnc12	
3600	7.8	CCc1cccc(NC(=O)c2cc(C(F)(F)c3cncnc3)cc3cccnc23)n1	
1520	1.5	CC(c1cncnc1)c1cc(C(=O)Nc2ccc(F)cn2)c2ncccc2c1 (centres undefined)	
676	3	Cc1ccc(NC(=O)c2cc(C(F)(F)c3cncnc3)cc3cccnc23)nc1	
> 30000		N#Cc1ccnc(NC(=O)c2cc(C(F)(F)c3cncnc3)cc3cccnc23)c1	
> 10000	44	Cc1ccnc(NC(=O)c2cc(C(F)(F)c3cncnc3)cc3cccnc23)c1	
